SMILES strings stand for the structures. Starred links: 1 amine or outer side, 2 acyl side, 3 side chain; linkers in the order of their positions; H or OH if unused. Non-standard residues stand in square brackets, D forms with d. Residues, ends and D or L forms follow the SMILES beside them. X1 = O=C([C@@H](O)[C@H](Cc1ccccc1)N[*:1])[*:2] Some results are limits rather than exact numbers.

The subject of assay [1] is Human immunodeficiency virus. The assay can be described thus: Inhibition of HIV protease at 50 nM.
In a further assay the target is T1, Protease (Human T-lymphotropic virus 1, UniProt Q82323).
T1 sequence (Q82323 whole entry): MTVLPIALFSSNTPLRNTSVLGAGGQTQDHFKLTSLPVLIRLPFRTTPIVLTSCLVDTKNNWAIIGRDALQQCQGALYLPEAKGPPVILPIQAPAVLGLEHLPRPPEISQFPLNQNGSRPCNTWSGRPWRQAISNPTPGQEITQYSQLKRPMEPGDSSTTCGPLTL
The assay can be described thus: Inhibition of HTLV1 protease1. The arrangement: species or system Human T-cell leukemia virus type I. The procedure, abridged:
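HTLV-I protease L40I mutant, which blocks autolysis and improves stability. Inhibition reported as IC50 with SEM in nM. Remaining assay steps follow an earlier published procedure.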

Molecule `CCCC(=O)N[C@H](C(=O)N[C@H](C(=O)N[C@@H](Cc1ccccc1)[C@H](O)C(=O)N1CSC(C)(C)[C@H]1C(=O)NCC(C)C)C(C)(C)C)c1ccccc1` came in with an inhibition in assay [1] above 99%. For the same molecule, the IC50 on Protease amounted to 104 nM.
`CCC(C)(C)C(=O)N[C@H](C(=O)N[C@H](C(=O)N[C@@H](Cc1ccccc1)[C@H](O)C(=O)N1CSC(C)(C)[C@H]1C(=O)NCC(C)C)C(C)(C)C)c1ccccc1` returned an inhibition in assay [1] above 99%. The molecule also gave an IC50 on Protease of 80.4 nM.
For `CC(C)CNC(=O)[C@H]1N(C(=O)[C@@H](O)[C@H](Cc2ccccc2)NC(=O)[C@@H](NC(=O)[C@@H](NC(=O)CC(C)(C)C)c2ccccc2)C(C)(C)C)CSC1(C)C`, in that order: above 99% and 83.3 nM.
In assay [1], `CC(C)CCC(=O)N[C@H](C(=O)N[C@H](C(=O)N[C@@H](Cc1ccccc1)[C@H](O)C(=O)N1CSC(C)(C)[C@H]1C(=O)NCC(C)C)C(C)(C)C)c1ccccc1` displayed an inhibition above 99%. Also, the midpoint of inhibition against Protease, the IC50, lay at 96.5 nM.
For `CC(C)CNC(=O)[C@H]1N(C(=O)[C@@H](O)[C@H](Cc2ccccc2)NC(=O)[C@@H](NC(=O)[C@@H](NC(=O)C2CC2)c2ccccc2)C(C)(C)C)CSC1(C)C`, the inhibition in assay [1] was above 99%. On Protease, the IC50 was 96.9 nM.
Consider `CSCC[C@H](NC(=O)[C@@H](NC(=O)[C@@H]1CCCN1C(=O)[C@@H](O)[C@H](Cc1ccccc1)NC(=O)[C@@H](NC(=O)[C@H](CCC(N)=O)NC(=O)[C@@H]1CCCN1)C(C)C)C(C)C)C(=O)N[C@@H](Cc1cnc[nH]1)C(=O)O` (H-PQV[X1]PVMH-OH), for which, on Protease, 159 nM corresponded to half-maximal inhibition (IC50).
The molecule `CC(C)CNC(=O)[C@H]1N(C(=O)[C@@H](O)[C@H](Cc2ccccc2)NC(=O)[C@@H](NC(=O)[C@@H](NC(=O)CC(C)C)c2ccccc2)C(C)(C)C)CSC1(C)C` had an inhibition in assay [1] above 99%. The IC50 against Protease was determined as 102 nM.
The molecule `CC(C)CNC(=O)[C@H]1N(C(=O)[C@@H](O)[C@H](Cc2ccccc2)NC(=O)[C@@H](NC(=O)[C@@H](NC(=O)C(C)(C)C)c2ccccc2)C(C)(C)C)CSC1(C)C` showed an inhibition in assay [1] above 99%. At Protease, this molecule yielded an IC50 of 82.8 nM.
On to `CCCCC(=O)N[C@H](C(=O)N[C@H](C(=O)N[C@@H](Cc1ccccc1)[C@H](O)C(=O)N1CSC(C)(C)[C@H]1C(=O)NCC(C)C)C(C)(C)C)c1ccccc1`, for which the inhibition in assay [1] is above 99%. This molecule also showed an IC50 against Protease of 92 nM.
In assay [1], `CCC(=O)N[C@H](C(=O)N[C@H](C(=O)N[C@@H](Cc1ccccc1)[C@H](O)C(=O)N1CSC(C)(C)[C@H]1C(=O)NCC(C)C)C(C)(C)C)c1ccccc1` displayed an inhibition above 99%. The midpoint of inhibition on Protease, the IC50, lay at 105 nM.
Turning to `CCCC(C)C(=O)N[C@H](C(=O)N[C@H](C(=O)N[C@@H](Cc1ccccc1)[C@H](O)C(=O)N1CSC(C)(C)[C@H]1C(=O)NCC(C)C)C(C)(C)C)c1ccccc1` (stereo not given in full), the inhibition in assay [1] was above 99%. Further, half-maximal inhibition at Protease (IC50) required 84.2 nM.
On to `CCC(C)CC(=O)N[C@H](C(=O)N[C@H](C(=O)N[C@@H](Cc1ccccc1)[C@H](O)C(=O)N1CSC(C)(C)[C@H]1C(=O)NCC(C)C)C(C)(C)C)c1ccccc1` (stereo not given in full), for which the inhibition in assay [1] is above 99%. The IC50 on Protease worked out at 88.2 nM.
In assay [1], `CC(C)CNC(=O)[C@H]1N(C(=O)[C@@H](O)[C@H](Cc2ccccc2)NC(=O)[C@@H](NC(=O)[C@@H](NC(=O)CCc2ccccc2)c2ccccc2)C(C)(C)C)CSC1(C)C` came in with an inhibition above 99%. This molecule also gave a half-inhibitory concentration (IC50) against Protease of 105 nM.
In assay [1], `CC(C)CNC(=O)[C@H]1N(C(=O)[C@@H](O)[C@H](Cc2ccccc2)NC(=O)[C@@H](NC(=O)[C@@H](NC(=O)c2ccccc2)c2ccccc2)C(C)(C)C)CSC1(C)C` displayed an inhibition above 99%. On Protease, this molecule showed an IC50 of 79.2 nM.
Turning to `CC(=O)N[C@H](C(=O)N[C@H](C(=O)N[C@@H](Cc1ccccc1)[C@H](O)C(=O)N1CSC(C)(C)[C@H]1C(=O)NCC(C)C)C(C)(C)C)c1ccccc1`, in assay [1], the inhibition was above 99%. On Protease, the IC50 amounted to 107 nM.
As for `CC(C)CNC(=O)[C@H]1N(C(=O)[C@@H](O)[C@H](Cc2ccccc2)NC(=O)[C@@H](NC(=O)[C@@H](NC(=O)C2CCCCC2)c2ccccc2)C(C)(C)C)CSC1(C)C`, the inhibition in assay [1] is above 99%. The IC50 at Protease came out at 98.2 nM.
`CC(C)CNC(=O)[C@H]1N(C(=O)[C@@H](O)[C@H](Cc2ccccc2)NC(=O)[C@@H](NC(=O)[C@@H](N)c2ccccc2)C(C)(C)C)CSC1(C)C` had an inhibition in assay [1] above 99%. This molecule had an IC50 against Protease of 332 nM.
In assay [1], `CC(C)CNC(=O)[C@H]1N(C(=O)[C@@H](O)[C@H](Cc2ccccc2)NC(=O)[C@@H](NC(=O)[C@@H](NC(=O)C(C)C)c2ccccc2)C(C)(C)C)CSC1(C)C` displayed an inhibition above 99%. At Protease, this molecule displayed an IC50 of 93.5 nM.

These data come from ChEMBL document CHEMBL1150246, “Synthesis and activity of tetrapeptidic HTLV-I protease inhibitors possessing different P3-cap moieties” (Bioorg Med Chem, 2008).
